Measurements reported in ChEMBL document CHEMBL1127290, “1-(2,5-Dimethoxy-4-(trifluoromethyl)phenyl)-2-aminopropane: a potent serotonin 5-HT2A/2C agonist” (J Med Chem, 1994).
“And” between values parts separate entries of the source, which are not always exact repeats. Identical values can stand only once.

How the values were obtained:
Rattus norvegicus [1] = species on record: Rattus norvegicus; assay: Effective dose in rat; format: functional
How it was run: (§1)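 Rats trained on a two-lever FR50 food-reinforced task to discriminate LSD tartrate (0.08 mg/kg, ip, 30 min pre-session) from saline. Test drugs were given ip in 0.9% saline, 1 mL/kg, 30 min before extinction test sessions ended at 50 presses; failure within 5 min was scored as disruption. Quantal %SDL per dose. ED50 with 95% CI by Litchfield–Wilcoxon log-probit, not calculated if ≥50% disrupted.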

[2] = target: T1, Serotonin receptor 2a and 2c (5HT2A and 5HT2C) (Rattus norvegicus, UniProt P08909+P14842); assay: Tested for the binding affinity against the site labelled by the 5-hydroxytryptamine 2A receptor - 5-hydroxytryptamine 2C receptor agonist [125I]- - (+/-)DOI; format: protein assay
How it was run: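 Rat frontal cortex homogenate, pooled and preincubated twice at 37 °C. Buffer was 50 mM Tris HCl pH 7.4 with 0.5 mM EDTA, 0.1% ascorbate, pargyline and MgCl2; 200–400 μg protein. 0.1 nM [125I]DOI was competed by 8–10 test concentrations, 15 min at 37 °C, then GF/C filtration. Nonspecific binding defined by 10 μM cinanserin. Triplicates, gamma counting.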

[3] = target: T2, 5-hydroxytryptamine receptor 1A (Rattus norvegicus, UniProt P19327); assay: Tested for the binding affinity against the site labelled by the 5-hydroxytryptamine 1A receptor agonist [3H]- 8-OH-DPAT
T2 sequence (P19327 whole entry): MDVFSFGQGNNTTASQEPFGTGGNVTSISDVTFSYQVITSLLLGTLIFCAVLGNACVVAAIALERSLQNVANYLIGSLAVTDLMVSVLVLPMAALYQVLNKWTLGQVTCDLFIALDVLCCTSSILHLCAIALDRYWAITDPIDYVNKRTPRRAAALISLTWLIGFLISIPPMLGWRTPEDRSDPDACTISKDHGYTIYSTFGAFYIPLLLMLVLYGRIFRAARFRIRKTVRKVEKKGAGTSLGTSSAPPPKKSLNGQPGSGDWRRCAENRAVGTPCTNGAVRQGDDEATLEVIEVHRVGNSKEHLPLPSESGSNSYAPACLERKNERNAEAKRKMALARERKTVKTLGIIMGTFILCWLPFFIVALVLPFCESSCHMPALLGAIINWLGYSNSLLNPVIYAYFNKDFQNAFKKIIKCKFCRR
How it was run: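 [3H]-8-OH-DPAT binding in rat brain homogenate (frontal cortex or hippocampus) in 50 mM Tris HCl pH 7.4 with EDTA, ascorbate and pargyline; 200–400 μg protein. 15 min at 37 °C, then GF/C filtration. Nonspecific binding defined by 10 μM 5-HT. Triplicates, scintillation counting.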

[4] = target: T1, Serotonin receptor 2a and 2c (5HT2A and 5HT2C); assay: Tested for the binding affinity against the site labelled by the 5-hydroxytryptamine 2A receptor - 5-hydroxytryptamine 2C receptor antagonist [3H] ketanserin; format: protein assay
How it was run: (§2)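 Rat frontal cortex homogenate in 50 mM Tris HCl pH 7.4 with 0.5 mM EDTA, 0.1% ascorbate, pargyline and 5.7 mM CaCl2; 200–400 μg protein. […] Nonspecific binding defined by 10 μM cinanserin. Triplicate determinations, scintillation counting.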

[5] = target: T1, Serotonin receptor 2a and 2c (5HT2A and 5HT2C); assay: Tested for the binding affinity against the site labelled by the 5-hydroxytryptamine 2A receptor - 5-hydroxytryptamine 2C receptor antagonist [3H]- ketanserin; format: protein assay; how it was run: as §2
Rattus norvegicus [6] = species on record: Rattus norvegicus; assay: The percentage of rats selecting the drug lever at each dose; format: functional; how it was run: as §1

| SMILES | ED50 (Rattus norvegicus [1]) [µmol/kg] | Ki [2] [µM] | Ki [3] [µM] | Ki [4] [µM] | Ki [5] [µM] | SDL (Rattus norvegicus [6]) |
| --- | --- | --- | --- | --- | --- | --- |
| COc1cc(C(F)(F)F)c(OC)cc1CCN | 0.82 | 0.0011 | 3.42 | 0.0745 | – | – |
| COc1cc(CCN)c(OC)cc1I | 1.04 | 0.0019 | – | – | 0.0809 | – |
| COc1cc(CC(C)N)c(OC)cc1I (centres undefined) | 0.97 | – | – | – | – | 80% [middle of 4 runs] |
| COc1cc(C(F)(F)F)c(OC)cc1CC(C)N (centres undefined) | – | 0.0015 | 2.22 | – | 0.033 | 62.5% and 80% and 100% |
| COc1cc(CC(C)N)c(OC)cc1Br (centres undefined) [BROLAMFETAMINE] | 1.12 | – | – | – | – | – |
